Published values from different studies.
Lines come from different studies, so protocols differ.
Target: Estrogen receptor (ESR1, Homo sapiens, UniProt P03372)
One construct used (P03372 1-595): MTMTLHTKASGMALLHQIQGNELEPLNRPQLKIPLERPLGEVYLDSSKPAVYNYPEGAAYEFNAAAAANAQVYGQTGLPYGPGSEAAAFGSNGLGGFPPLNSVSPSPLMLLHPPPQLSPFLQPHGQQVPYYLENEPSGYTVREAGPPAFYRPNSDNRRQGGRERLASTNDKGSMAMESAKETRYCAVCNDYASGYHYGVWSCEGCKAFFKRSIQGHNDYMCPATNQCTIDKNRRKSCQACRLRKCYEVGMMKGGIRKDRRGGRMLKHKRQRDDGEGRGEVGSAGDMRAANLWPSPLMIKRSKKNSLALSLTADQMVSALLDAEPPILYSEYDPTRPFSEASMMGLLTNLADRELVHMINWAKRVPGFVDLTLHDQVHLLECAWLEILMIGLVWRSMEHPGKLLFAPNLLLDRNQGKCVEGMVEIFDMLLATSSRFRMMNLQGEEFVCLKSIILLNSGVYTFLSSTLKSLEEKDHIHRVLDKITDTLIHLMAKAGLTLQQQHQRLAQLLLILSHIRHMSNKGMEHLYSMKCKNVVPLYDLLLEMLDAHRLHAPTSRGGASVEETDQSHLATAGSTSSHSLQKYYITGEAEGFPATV

SMILES | observed | action | method | concentration | endpoint | result
O=C(Nc1cccnn1)N1CCN([C@@H]2CCOc3cc(C(F)(F)F)ccc32)CC1 | cell-free assay | – | – | 20 µM | inhibition | 0%
COCc1c(-c2cc3cc(C)cc(OC)c3s2)c2c(N)ncnn2c1CN1CCNC(=O)C1 | ligand displacement | – | radioligand | 10 µM | inhibition | 6%
COc1ccc(S(=O)(=O)N2CCCCC2)cc1C | ligand displacement | – | radioligand | 10 µM | inhibition | < 30%
CC(C)N1CCC[C@H]1CNC(=O)c1cn(C2CCCC2)c(=O)c2c1c1ccccc1n2C | ligand displacement | – | radioligand | 10 µM | inhibition | 15%
Clc1cccc(-c2cccc(Cl)c2)c1 | reporter gene | agonist | luciferase | – | Emax | < 20%
c1ccc(C(NCCNC(c2ccccc2)c2ccccc2)c2ccccc2)cc1 | cell-free assay | – | – | 10 µM | inhibition | 63%
Clc1ccc(-c2cc(Cl)ccc2Cl)cc1 | reporter gene | agonist | luciferase | – | Emax | < 20%
C[C@H](C(=O)N[C@H]1COc2ccccc2[C@@H]1S(C)(=O)=O)c1ccc(F)cc1 | cell-free assay | – | – | 10 µM | inhibition | 7%
